From PubChem BioAssay
Most compounds without a hit are left out; they make up all but 3.8% or so of the library.
INS promoter inh = TRM-6 insulin promoter activity inhibition; TRM-6 cells (human fetal islet line), insulin promoter-eGFP reporter, imaging; reporter expression induced with tamoxifen; actives 0.9% (n = 130,000); inhibition, % at 2 µM;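 active = inhibition above the mean plus 3 SD, with well images judged a real hit on visual review, cut at about 60% in these data, passing the limit was not always enough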
RAM network inh = inhibitors of the yeast RAM network; inhibition, % at 50 µM; AID 868; actives 1.8% (n = 190,000); S. cerevisiae dse1pr::URA3 reporter, 5-FOA growth OD615, 2 d; analog-sensitive cbk1-as2 kinase mutant strain;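 active = inhibition above a set limit, 3 SD over mean compound inhibition, cut at about 8.4% in these data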;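 also: 0% = DMSO-only wells with no growth and 100% = 10 µM 1-NA-PP1 full growth; inhibition rescues growth on 5-FOA so higher OD means more RAM inhibition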
NPY1 pot ag = human NPY-Y1 potentiation or agonism, primary screen | AID 1304 | activation, % at 3.6 µM | P25929 | actives 0.37% (n = 220,000) | NPY-Y1 expressing cells, potentiator/agonist activation; in the data active = activation above about 33%, passing the limit was not always enough;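 also: cells stimulated with NPY at EC10 then isoproterenol at EC100; 0% = low agonist plus stimulus and 100% = saturating agonist plus stimulus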
NPY2 pot ag = potentiates or activates human NPY-Y2 receptor | P49146 | cells expressing NPY-Y2, potentiator/agonist read-out | activation, % at 3.6 µM | actives 0.45% (n = 220,000) | AID 1359; in the data active = activation above about 27%;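 also: cells stimulated with NPY near EC25 plus isoproterenol at EC100; 0% = vehicle plus submaximal agonist and 100% = vehicle plus saturating agonist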
Target sequence (P49146 whole entry, looked up): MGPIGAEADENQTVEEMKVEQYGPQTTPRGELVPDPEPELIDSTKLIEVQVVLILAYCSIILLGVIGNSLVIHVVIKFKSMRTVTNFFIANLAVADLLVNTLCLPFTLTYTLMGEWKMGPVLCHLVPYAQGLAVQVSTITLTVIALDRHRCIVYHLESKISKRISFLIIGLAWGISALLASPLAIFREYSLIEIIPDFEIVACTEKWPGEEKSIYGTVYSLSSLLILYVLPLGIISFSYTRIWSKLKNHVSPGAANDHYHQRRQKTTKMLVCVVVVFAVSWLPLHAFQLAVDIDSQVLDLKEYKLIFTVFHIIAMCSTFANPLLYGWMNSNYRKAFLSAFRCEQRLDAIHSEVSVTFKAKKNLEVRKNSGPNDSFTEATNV
NPY-Y1 antag = NPY-Y1 (human) receptor antagonism; HEK293-CNG Y1 cells, membrane potential fluorescence; NPY at EC95, then isoproterenol; actives 1% (n = 200,000); AID 1040; inhibition, % at 3.6 µM;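 active = inhibition above the campaign mean inhibition of all tested compounds plus 3 SD, cut at about 20% in these data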;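 also: 0% = DMSO wells given NPY plus isoproterenol and 100% = isoproterenol alone without NPY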
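Material: HEK293 cells co-expressing NPY Y1 receptor and cyclic-nucleotide gated channel. Timing: compound incubation 1 h at room temperature, readout 45 min post-stimulation. Signal: fluorescence, membrane potential probe.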
NPY Y2 blocker = antagonists of human neuropeptide Y receptor Y2; NPY-Y2 expressing cells, antagonist mode; actives 0.99% (n = 140,000); inhibition, % at 2.7 µM; P49146;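 also: 0% = vehicle with agonist challenge and 100% = reference antagonist with challenge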
NPY1 antag conf = confirmation of human neuropeptide Y receptor Y1 antagonists; actives 21% (n = 1,200); shares compounds with NPY-Y1 antag; HEK293-CNG NPY-Y1, membrane potential fluorescence, cAMP; NPY challenge against isoproterenol-raised cAMP; inhibition, % at 3.6 µM; in the data active = inhibition above about 20%;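 also: 0% = vehicle with agonist plus stimulus and 100% = stimulus alone without agonist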
NPY2 antag ctr = counter-screen for NPY-Y1 antagonists: human NPY-Y2 antagonism; shares compounds with NPY-Y1 antag; HEK293 NPY-Y2 CNG membrane potential fluorescence; cells given NPY, then isoproterenol; inhibition, % at 3.6 µM; actives 28% (n = 1,200); AID 1255;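 also: 0% = DMSO with agonist challenge and 100% = reference antagonist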
* marks the source's active call; other numbers are inactive results; i = inactive; x = no result shown. Rule as the data show it, unless noted: active = inhibition above about 17%; inactive = the rest.

SMILES	INS promoter inh	RAM network inh	NPY1 pot ag	NPY2 pot ag	NPY-Y1 antag	NPY Y2 blocker	NPY1 antag conf	NPY2 antag ctr
CCCn1c(SCc2ccc(Cl)cc2)nc2c1c(=O)[nH]c(=O)n2C	x	5	-33	-8	24*	12	22*	40*
CC(/C=C/c1ccc(C)o1)=C\C(=O)O	24	1	-4	6	22*	8	4	6
Brc1ccc(C2=Nn3c(nnc3-c3n[nH]c4c3CCC4)SC2)cc1	i	3	-50	-40	22*	15	14	20*
CCOC(=O)CSc1nc(C(C)C)nc2sc(C)c(C)c12	x	4	-43	-36	23*	x	39*	41*
c1ccc(COc2ccccc2CNC2CCCC2)cc1	-32	2	-14	0	32*	x	4	5
Cc1cc(N2CCC(C(=O)Nc3ccc(F)cc3)CC2)nc(-c2ccccc2)n1	15	1	-16	7	-3	3	x	x
Cc1ccc2nc3c(c(C(=O)O)c2c1)CCC3	-30	3	-38	-2	22*	8	5	11
COc1ccc(C2(CNS(=O)(=O)c3ccc(C)cc3)CCOCC2)cc1	x	x	4	20	x	x	x	x
COc1ccc(C(=O)C2CCCN(Cc3cccn3-c3nccs3)C2)cc1F (stereo not given)	x	0	-19	-3	20	x	x	x
COc1ccc(/C(C)=C2\SC(=S)N(CCC(=O)O)C2=O)cc1	20	3	-34	-42	23*	13	10	6
O=C(O)CSc1ccc2ccccc2n1	-44	-1	-29	-23	20*	10	5	11
O=C(Nc1ccccc1N1CCOCC1)C1CCN(S(=O)(=O)c2cccc(C(F)(F)F)c2)CC1	11	1	-9	-2	-5	0	x	x
COc1ccc(CCC(=O)Nc2nc3c(s2)CN(C)CC3)cc1OC	-14	0	6	9	5	1	x	x
COc1ccc(OCC(O)CNS(=O)(=O)c2ccc(C)cc2)cc1 (stereo not given)	x	x	-6	11	x	x	x	x
Cc1c(Nc2scc(-c3ccccc3)[n+]2-c2ccccc2)c(=O)n(-c2ccccc2)n1C	-21	2	22	12	5	x	x	x
COc1ccc(C(c2c(C)n(C)n(-c3ccccc3)c2=O)c2c(C)n(C)n(-c3ccccc3)c2=O)cc1O	0	0	14	-7	56*	x	-1	0
Cc1c(NC(=O)c2nn3c(c2Br)NC(c2ccccc2)CC3C(F)(F)F)c(=O)n(-c2ccccc2)n1C (stereo not given)	-27	0	-12	-10	4	0	x	x
COc1ccc(-n2c(CCC(=O)O)ccc2-c2ccccc2)cc1	-71	4	-2	-23	27*	x	13	12
COc1cc2c(cc1NC(=O)C(C)N1CCN(S(=O)(=O)c3ccc(C)c(C)c3)CC1)oc1ccccc12 (stereo not given)	-22	3	-8	1	0	5	x	x
Cc1nc2cc(-c3sccc3-n3cccc3)nn2c(C)c1C	14	5	-60	-31	22*	2	17	20*
OC(COc1ccc2c(c1)CCC2)CN1CCN(c2ccccc2F)CC1 (stereo not given)	43	1	-25	-30	26*	10	13	16
Cc1cccc(C)c1NC(=O)CS(=O)CC(=O)NC1CCCc2ccccc21 (stereo not given)	-50	1	14	13	4	4	x	x
CC1=C/C(=N\NC(=O)c2ccccc2)CC1	36	2	-8	6	-2	1	x	x
Cc1cc(Cl)c(S(=O)(=O)N/N=C/c2ccc3c(c2)OCO3)c(Cl)c1	38	2	-22	-5	20*	7	9	14
